Results on six compounds are retold here after PMC3098311 (Nature, 2011).

One experiment addresses FLS2-BAK1 interaction (Arabidopsis thaliana, UniProt Q94F62+Q9FL28). As to the kind of experiment: FLS2-BAK1 interaction by co-IP in protoplasts. The conditions noted are these: for block of flg22- and CLV3p-triggered FLS2-BAK1 interaction: antagonist peptide at 50 μM. It is filed as cell-based. Put shortly: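 Mesophyll protoplasts came from 4-week soil-grown plants (23°C, 12 h/12 h). They were co-transfected with FLS2-HA and BAK1-FLAG and incubated for 6 h at room temperature. Cells were then exposed to flg22 (1, 10 nM), CLV3p (1 μM) or CLE40p (1 μM) for 10 min. Complexes were immunoprecipitated with anti-FLAG and detected with anti-HA on immunoblot.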

In a further experiment the test system is pWUS::GUS. As to the kind of experiment: pWUS::GUS reporter staining in the SAM. The conditions noted are these: seedlings grown 8 days with 1 μM peptide. It is filed as in vivo, Arabidopsis. The method in brief:
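pWUS::GUS seedlings were grown 8 days in liquid 0.5× MS/0.5% sucrose with or without 1 μM CLV3p, ΔCLV3p or flg22. They were fixed in 90% cold acetone for 20 min. Seedlings were vacuum-infiltrated with pH 7.0 phosphate buffer containing ferro/ferricyanide, Triton X-100, EDTA and 1 mM X-Gluc, then held 3 h at 37°C. Samples were dehydrated to 70% ethanol and imaged under a stereomicroscope.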

Experiment [1] deals with T1, FLS2 (Arabidopsis thaliana, UniProt Q9FL28). As to the kind of experiment: Binding competition analysis with unlabeled peptides. The conditions noted are these: unlabeled peptide; ^125I-Tyr-CLV3p 1 nM; 30 min on ice; non-specific binding with 10 μM unlabeled Tyr-CLV3p; n=3. Put shortly: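 FLS2-HA expressed for 6 h in fls2 mesophyll protoplasts (2.5 × 10^5 cells); pellet from vortexed, iced and 10,000 ×g-spun extract in 25 mM MES/KOH pH 5.8, 3 mM MgCl2, 10 mM NaCl (50 μg protein). Incubated 30 min on ice with 100 fmol 125I-Tyr-CLV3p ± unlabeled competitor; blocked glass-fibre filtration, cold wash, gamma counting; specific = total − nonspecific (10–20 μM unlabeled); non-linear regression.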

In another experiment the test system is Arabidopsis seedlings. As to the kind of experiment: Seedling growth inhibition analysis. In kind it is in vivo. The conditions noted are these: for root growth: WT seedlings, flg22 1, 10 nM, CLV3p 1 μM or CLE40p 1 μM. The method in brief: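 Col-0, fls2, Ler, fls2-24 and clv2-1 seedlings were grown in 6-well plates in liquid 0.5× MS, 0.5% sucrose, pH 5.8. Treatment was flg22 (1, 10 nM) or CLV3p (1 μM), and growth was assessed after 6 or 8 days.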

The test system of another experiment is SAM. As to the kind of experiment: Assay for CLV3p-mediated SAM arrest. In kind it is in vivo, Arabidopsis. To be noted: 1 μM peptide in liquid medium. Put shortly:
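Col-0 and fls2 seeds, twenty per dish, grown in liquid 0.5× MS with 0.5% sucrose (pH 5.8), with or without 1 μM CLV3p. SAMs were cut, fixed overnight at 4°C in 4% paraformaldehyde/4% DMSO, eosin-stained and paraffin-embedded. Sections of 8 μm were Giemsa-stained (0.1%, 5 min) and imaged by light microscopy.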

In the next experiment the test system is WUS. As to the kind of experiment: qRT-PCR of WUS in isolated SAM tissues. It is filed as in vivo, Arabidopsis. The conditions noted are these: 1 μM CLV3p for 1 h; WT and mutant seedlings; n=3. The method in brief:
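Seedlings grew 8 days in liquid 0.5× MS, 0.5% sucrose, pH 5.8, then got 1 h peptide treatment (1 nM or 1 μM). SAM tissues were harvested after snap-freezing in liquid nitrogen, and RNA was TRIzol-extracted. SYBR Green real-time qRT-PCR used ACT2 as the control gene.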
Background: Quantitative PCR measures a nucleic acid by following its amplification.

In a further experiment the test system is endogenous MPK3 and MPK6. As to the kind of experiment: In-gel kinase assay of MAPK activation in mesophyll protoplasts. In kind it is cell-based, Arabidopsis.
Another experiment concerns FRK1, WRKY29 and WRKY30. As to the kind of experiment: qRT-PCR of flg22 early marker genes in protoplasts. The conditions noted are these: peptides for 1 h, 1 μM CLV3p, 1 μM CLE40p, n=3. It is filed as cell-based, Arabidopsis. Put shortly:
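Mesophyll protoplasts were treated with peptides for 1 h. Total RNA was extracted with TRIzol, and cDNA was made from 1 μg RNA with M-MLV reverse transcriptase. SYBR green real-time PCR followed, with ACT2 as the control gene.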

The test system of experiment [2] is FRK1, WRKY29, WRKY30, MYB15, MYB51 and PEP3. As to the kind of experiment: qRT-PCR of immune marker genes in isolated SAM tissues. In kind it is in vivo, Arabidopsis. The conditions noted are these: n=3.
The target in experiment [3] is T1, FLS2. As to the kind of experiment: Direct binding assay, saturation and specific binding of ^125I-Tyr-CLV3p. The method in brief:
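HA-tagged FLS2 was expressed for 6 h in fls2 mesophyll protoplasts (2.5 × 10^5 cells). Pelleted extract (50 μg total protein) was in pH 5.8 MES/KOH binding buffer with MgCl2, NaCl and DTT. Extract was incubated with 100 fmol 125I-Tyr-CLV3p, with or without unlabeled Tyr-CLV3p, for 30 min on ice. Bound label was collected on BSA-blocked glass-fibre filters and gamma-counted. Specific binding = total minus non-specific (10–20 μM unlabeled). Kd came from saturation/Scatchard nonlinear regression and sites per cell from Bmax; s.d., n=3.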

“Also recorded” adds a separate entry of the source. Where a SMILES comes first, the peptide text is derived from it. [ ]: non-standard residue; d: D form. Tyr(3-I) = N[C@@H](Cc1ccc(O)c(I)c1)C(=O)O; Hyp = O=C(O)[C@@H]1C[C@@H](O)CN1

Sequence of FLS2-BAK1 interaction (Q9FL28 24-1173): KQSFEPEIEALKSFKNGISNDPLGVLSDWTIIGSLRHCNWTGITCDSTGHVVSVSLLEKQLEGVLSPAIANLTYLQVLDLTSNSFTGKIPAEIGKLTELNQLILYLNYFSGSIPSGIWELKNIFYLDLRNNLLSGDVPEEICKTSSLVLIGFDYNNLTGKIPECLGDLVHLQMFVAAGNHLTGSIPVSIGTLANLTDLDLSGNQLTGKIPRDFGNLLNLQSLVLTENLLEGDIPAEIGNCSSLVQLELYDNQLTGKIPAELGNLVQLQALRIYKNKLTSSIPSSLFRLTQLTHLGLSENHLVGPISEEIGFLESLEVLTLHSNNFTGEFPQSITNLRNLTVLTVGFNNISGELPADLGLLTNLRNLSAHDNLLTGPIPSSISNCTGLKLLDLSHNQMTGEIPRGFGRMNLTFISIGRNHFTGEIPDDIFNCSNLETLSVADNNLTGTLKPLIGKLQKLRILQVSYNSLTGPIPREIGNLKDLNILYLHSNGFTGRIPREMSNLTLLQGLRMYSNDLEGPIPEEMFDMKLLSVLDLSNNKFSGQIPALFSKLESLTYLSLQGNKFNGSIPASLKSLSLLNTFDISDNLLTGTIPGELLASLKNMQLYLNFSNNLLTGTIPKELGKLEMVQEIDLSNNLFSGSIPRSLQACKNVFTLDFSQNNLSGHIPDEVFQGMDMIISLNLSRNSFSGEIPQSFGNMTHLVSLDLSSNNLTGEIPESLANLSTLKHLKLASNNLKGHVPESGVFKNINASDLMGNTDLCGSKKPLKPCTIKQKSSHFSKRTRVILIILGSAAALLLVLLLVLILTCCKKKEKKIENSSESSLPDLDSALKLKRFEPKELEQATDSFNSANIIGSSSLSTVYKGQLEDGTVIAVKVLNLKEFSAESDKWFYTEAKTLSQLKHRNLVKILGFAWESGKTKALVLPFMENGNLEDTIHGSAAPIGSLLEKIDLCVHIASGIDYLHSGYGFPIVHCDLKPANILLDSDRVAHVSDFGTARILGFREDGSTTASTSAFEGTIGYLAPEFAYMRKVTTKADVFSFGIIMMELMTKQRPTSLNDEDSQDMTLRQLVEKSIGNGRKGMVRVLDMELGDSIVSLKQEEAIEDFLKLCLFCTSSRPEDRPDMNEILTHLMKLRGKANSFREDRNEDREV
Sequence of FLS2-BAK1 interaction (Q94F62 26-615 partner): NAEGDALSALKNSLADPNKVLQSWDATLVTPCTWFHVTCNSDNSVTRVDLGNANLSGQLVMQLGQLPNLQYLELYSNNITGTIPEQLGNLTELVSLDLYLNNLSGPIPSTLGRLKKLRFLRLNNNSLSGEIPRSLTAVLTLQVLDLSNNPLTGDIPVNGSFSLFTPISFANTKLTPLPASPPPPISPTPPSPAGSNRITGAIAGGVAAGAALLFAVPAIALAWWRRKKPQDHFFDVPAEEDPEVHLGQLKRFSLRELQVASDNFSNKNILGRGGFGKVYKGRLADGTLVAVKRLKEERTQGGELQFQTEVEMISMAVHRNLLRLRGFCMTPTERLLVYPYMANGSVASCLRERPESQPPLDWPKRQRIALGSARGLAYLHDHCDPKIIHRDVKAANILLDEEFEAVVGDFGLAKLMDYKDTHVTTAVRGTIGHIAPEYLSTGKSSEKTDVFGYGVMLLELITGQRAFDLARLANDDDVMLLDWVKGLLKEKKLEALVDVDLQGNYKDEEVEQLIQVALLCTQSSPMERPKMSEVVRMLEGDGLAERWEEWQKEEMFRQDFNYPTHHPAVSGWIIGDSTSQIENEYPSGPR
T1 sequence (Q9FL28 24-1173): as the sequence (Q9FL28 24-1173) above

As for RTVP^hSGP^hDPLHH [CLV3p], at FLS2-BAK1 interaction (CLV3p, 10 min), the “concentration of equal potency in peptide titration, FLS2 and BAK1 co-IP” value turned out to be 1000 nM. The “repression of pWUS::GUS reporter” value in the experiment with pWUS::GUS is on record as “repression of a sensitive pWUS::GUS reporter; also recorded: represses pWUS::GUS expression”. In addition, at FLS2 [1], the “competition with ^125I-Tyr-CLV3p for specific binding to FLS2” value (“competition with ^125I-Tyr-CLV3p” below) is reported as “could be competed”. The shoot growth result in the experiment on Arabidopsis seedlings (Col-0 and Ler WT seedlings, flg22 1, 10 nM or CLV3p 1 μM, 6 or 8 days) is given as “did not inhibit shoot growth”. The root growth result in the experiment on Arabidopsis seedlings (6 or 8 days) was “caused stronger root growth arrest”. The “root growth arrest in the clv2-1 mutant” value with Arabidopsis seedlings (clv2-1 seedlings, CLV3p 1 μM) is reported as “abolished”. Besides, the “growth effect in two independent fls2 mutants” value with Arabidopsis seedlings (fls2 and fls2-24 seedlings, flg22 1, 10 nM or CLV3p 1 μM) is recorded as “retained”. The SAM growth arrest result in the experiment with SAM is “very active in triggering the typical SAM arrest; also recorded: suppresses the SAM in Col-0 and fls2 plants”. Further, the “repression of WUS in the SAM” value in the experiment with WUS was “only in the SAM of WT and fls2-24, but not clv1-1 and clv2-1”. Also, the MAPK activation entry in the experiment on endogenous MPK3 and MPK6 (protoplasts, 1 μM CLV3p, 1 μM ΔCLV3p or 100 nM flg22 for 10 min) is “activated similar MAPK activities”. Besides, the “flg22 early marker gene activation” value in the experiment on FRK1, WRKY29 and WRKY30 is listed as “activated similar early marker genes; also recorded: triggers flg22 marker gene activation”. In addition, in experiment [2] (1 nM flg22 or 1 μM CLV3p for 1 h, WT and mutant seedlings), the “immune marker gene activation in the SAM” value was “in WT, clv1-1, clv2-1 but not fls2-24”. The “exogenous CLV3p needed for complementation of clv3-2 for immune marker gene expression in the SAM” value in experiment [2] (clv3-2 seedlings treated with 0-100 nM CLV3p for 1 h) is recorded as “nM range”.
Usually Kd stands for the constant that tells how readily two partners part at equilibrium. As to `CC(C)C[C@H](NC(=O)[C@@H]1CCCN1C(=O)[C@H](CC(=O)O)NC(=O)[C@@H]1C[C@@H](O)CN1C(=O)CNC(=O)[C@H](CO)NC(=O)[C@@H]1C[C@@H](O)CN1C(=O)[C@@H](NC(=O)[C@@H](NC(=O)[C@H](CCCNC(=N)N)NC(=O)[C@@H](N)Cc1ccc(O)c(I)c1)[C@@H](C)O)C(C)C)C(=O)N[C@@H](Cc1c[nH]cn1)C(=O)N[C@@H](Cc1c[nH]cn1)C(=O)O` [^125I-Tyr-CLV3p] (H-[Tyr(3-I)]RTV[Hyp]SG[Hyp]DPLHH-OH; N-terminus and C-terminus assumed), the Kd on FLS2 [3] was determined as 34.7 nM. Moreover, at FLS2 [3] (estimated from Bmax and 50 ug protein from 2.5 × 10^5 cells, total cell extracts), the “binding sites per cell” value was 6.36 × 10^4 binding sites per cell. In addition, at FLS2 [3] (wild-type FLS2 expressed in null fls2 protoplasts, non-specific binding with 20 μM unlabeled Tyr-CLV3p, n=3), the “specific binding of ^125I-Tyr-CLV3p” value is “showed specific binding; also recorded: specifically binds to FLS2”.
RTVP^hSGP^hDPLH [ΔCLV3p]: the “activating or blocking FLS2 signalling” value in the experiment on endogenous MPK3 and MPK6 (Fig. 1a, data not shown) was “ineffective in activating or blocking FLS2 signalling”.
Take “RQVP^hTGSDPLHH [CLE40p, reference compound]”: the “repression of pWUS::GUS reporter” value in the experiment on pWUS::GUS is reported as “repression of WUSCHEL (WUS)”. The root growth entry in the experiment on Arabidopsis seedlings (6 or 8 days) is “root growth inhibition”. Besides, the SAM growth arrest entry with SAM is recorded as “triggered the growth arrest of SAM”. Further, the “flg22 early marker gene activation” value with FRK1, WRKY29 and WRKY30 is “did not promote”.
As for QRLSTGSRINSAKDDAAGLQ [flg22-Δ2], the “block of flg22- and CLV3p-triggered FLS2-BAK1 interaction” value on FLS2-BAK1 interaction is “effectively competed with and blocked flg22 and CLV3p signalling”; at FLS2-BAK1 interaction (listed as Flg22-Δ2), “blocks CLV3p and flg22 signalling”. Further, the “competition with ^125I-Tyr-CLV3p” value at FLS2 [1] is “could be competed”.
For the compound YRTVP^hSGP^hDPLHH [Tyr-CLV3p], the “competition with ^125I-Tyr-CLV3p” value at FLS2 [1] was “could be competed”.
